Source: ChEMBL document CHEMBL4619820, “Development of Novel AKR1C3 Inhibitors as New Potential Treatment for Castration-Resistant Prostate Cancer” (J Med Chem, 2020)
Activity calls are given as the source filed them. No cut-off for these calls is given here.

Assays:
[1] = molecular target: T1, Aldo-keto reductase family 1 member C3 (Homo sapiens) (UniProt P42330); experiment: Inhibition of AKR1C3 in human 22Rv1 cells assessed as as reduction in AR nuclear translocation at 10 to 20 uM pre-incubated for 2 hrs in absence of finasteride by Western blot analysis; format: cell-based; conditions: CWR22R
T1 sequence (whole entry): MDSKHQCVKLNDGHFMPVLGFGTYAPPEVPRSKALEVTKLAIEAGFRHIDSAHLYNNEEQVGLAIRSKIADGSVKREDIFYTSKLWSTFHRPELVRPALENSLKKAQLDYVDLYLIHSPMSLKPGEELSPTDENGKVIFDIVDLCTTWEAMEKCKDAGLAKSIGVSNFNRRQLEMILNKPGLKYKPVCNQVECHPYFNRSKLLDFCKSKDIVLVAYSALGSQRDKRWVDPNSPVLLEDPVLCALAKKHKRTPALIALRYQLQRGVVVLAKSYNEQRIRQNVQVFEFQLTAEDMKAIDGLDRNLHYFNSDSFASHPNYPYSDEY

[2] = molecular target: T1, Aldo-keto reductase family 1 member C3 (Homo sapiens); experiment: Inhibition of AKR1C3 in human 22Rv1 cells assessed as as reduction in AR nuclear translocation at 10 pre-incubated for 2 hrs before 4AD addition for 24 hrs by Western blot analysis; format: cell-based; conditions: CWR22R
Method in brief: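 22Rv1 cells pretreated 2 h with or without 10 μM inhibitor, then exposed 24 h to 10 nM 4AD; nuclear AR measured by Western blot of cell extracts, normalized to Lamin A+C, as percent of control.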

[3] = molecular target: T1, Aldo-keto reductase family 1 member C3 (Homo sapiens); experiment: Inhibition of AKR1C3 in human 22Rv1 cells assessed as as reduction in PSA mRNA expression at 10 to 20 uM pre-incubated for 2 hrs before pregnenolone stimulation for 24 hrs by RT-qPCR analysis; format: cell-based; conditions: CWR22R
Method in brief: (§1)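 22Rv1 cells pretreated 2 h with test agents, then stimulated 24 h with 20 nM pregnenolone; AR, TMPRSS2 and PSA mRNA measured by RT-qPCR, given as ratio to pregnenolone-free control.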

[4] = molecular target: T1, Aldo-keto reductase family 1 member C3 (Homo sapiens); experiment: Inhibition of AKR1C3 in human 22Rv1 cells assessed as potentiation of abiraterone-induced apoptosis by measuring increase in DNA fragmentation at 10 uM pre-incubated for 2 hrs before addition of pregnenolone for 24 hrs by ethidium bromide staining based DNA agarose gel electrophores method; format: cell-based; conditions: CWR22R
[5] = molecular target: T1, Aldo-keto reductase family 1 member C3 (Homo sapiens); experiment: Inhibition of AKR1C3 in human 22Rv1 cells assessed as potentiation of enzalutamide-induced apoptosis by measuring increase in DNA fragmentation at 10 uM pre-incubated for 2 hrs before addition of pregnenolone for 24 hrs by ethidium bromide staining based DNA agarose gel electrophores method; format: cell-based; conditions: CWR22R
[6] = molecular target: T1, Aldo-keto reductase family 1 member C3 (Homo sapiens); experiment: Inhibition of AKR1C3 in human 22Rv1 cells assessed as as reduction in AR mRNA expression at 10 to 20 uM pre-incubated for 2 hrs before pregnenolone stimulation for 24 hrs by RT-qPCR analysis; format: cell-based; conditions: CWR22R; method in brief: as §1
[7] = molecular target: T1, Aldo-keto reductase family 1 member C3 (Homo sapiens); experiment: Inhibition of AKR1C3 in human 22Rv1 cells assessed as induction of ROS generation at 10 uM by DCFH-DA dye based flow cytometric analysis; format: cell-based; conditions: CWR22R
Method in brief: (§2)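 22Rv1 cells exposed 3 h to 10 μM inhibitor and/or abiraterone, or 50 μM enzalutamide; intracellular ROS by flow cytometry as DCF-positive cells, percent of vehicle control.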

[8] = molecular target: T1, Aldo-keto reductase family 1 member C3 (Homo sapiens); experiment: Inhibition of AKR1C3 in human 22Rv1 cells assessed as potentiation of abiraterone-induced apoptosis by measuring increase in cleaved PARP level at 10 uM pre-incubated for 2 hrs before addition of pregnenolone for 24 hrs by Western blot analysis; format: cell-based; conditions: CWR22R
CWR22R [9] = experiment: Inhibition of pregnenolone-induced cell cell cycle changes in human 22Rv1 cells assessed as increase in G0/GG1 phase accumulation at 10 uM pre-incubated for 2 hrs before pregnenolone stimulation for 24 hrs by propidium iodide staining based flow cytometry; format: functional
Method in brief: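 Cell cycle in 22Rv1: 2 h pretreatment with or without 10 μM inhibitor, then 24 h with 20 nM pregnenolone; G0/G1, S and G2/M fractions determined by flow cytometry.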

[10] = molecular target: T1, Aldo-keto reductase family 1 member C3 (Homo sapiens); experiment: Inhibition of AKR1C3 in human 22Rv1 cells assessed as potentiation of abiraterone-induced apoptosis by measuring increase in cleaved caspase-3 level at 10 uM pre-incubated for 2 hrs before addition of pregnenolone for 24 hrs by Western blot analysis; format: cell-based; conditions: CWR22R
CWR22R [11] = experiment: Induction of apoptosis in human 22Rv1 cells assessed as increase in DNA fragmentation at 10 uM pre-incubated for 2 hrs before addition of pregnenolone for 24 hrs by ethidium bromide staining based DNA agarose gel electrophores method; format: functional, cell-based
[12] = molecular target: T1, Aldo-keto reductase family 1 member C3 (Homo sapiens); experiment: Inhibition of AKR1C3 in human 22Rv1 cells assessed as potentiation of enzalutamide-induced apoptosis by measuring increase in cleaved caspase-3 level at 10 uM pre-incubated for 2 hrs before addition of pregnenolone for 24 hrs by Western blot analysis; format: cell-based; conditions: CWR22R
Method in brief: (§3)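 Apoptotic markers in 22Rv1: 2 h pretreatment with or without 10 μM inhibitor and/or 50 μM enzalutamide, then 24 h 20 nM pregnenolone; Bax/Bcl-2 ratio as percent of control; cleaved caspase-3 also by immunofluorescence with DAPI.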

CWR22R [13] = experiment: Effect on steroid 5alpha-reductase in human 22Rv1 cells assessed as effect on metabolism of 4AD into testosterone at 10 to 20 uM pre-incubated for 2 hrs before 4AD addition for 24 hrs by EIA; format: cell-based
Method in brief: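 22Rv1 cells pretreated 2 h with or without 2 μM finasteride and/or inhibitor, then cultured 24 h with 100 nM 4AD; testosterone in cell extracts quantified by EIA and expressed as percent of finasteride-free control.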

[14] = molecular target: T1, Aldo-keto reductase family 1 member C3 (Homo sapiens); experiment: Inhibition of AKR1C3 in human 22Rv1 cells assessed as potentiation of abiraterone-induced apoptosis by measuring increase in Bax level at 10 uM pre-incubated for 2 hrs before addition of pregnenolone for 24 hrs by Western blot analysis; format: cell-based; conditions: CWR22R
[15] = molecular target: T1, Aldo-keto reductase family 1 member C3 (Homo sapiens); experiment: Inhibition of AKR1C3 in human 22Rv1 cells assessed as potentiation of enzalutamide-induced apoptosis by measuring reduction in BCl2 level at 10 uM pre-incubated for 2 hrs before addition of pregnenolone for 24 hrs by Western blot analysis; format: cell-based; conditions: CWR22R; method in brief: as §3
[16] = molecular target: T1, Aldo-keto reductase family 1 member C3 (Homo sapiens); experiment: Inhibition of AKR1C3 in human 22Rv1 cells assessed as as reduction in TMPRSS2 mRNA expression at 10 to 20 uM pre-incubated for 2 hrs before pregnenolone stimulation for 24 hrs by RT-qPCR analysis; format: cell-based; conditions: CWR22R; method in brief: as §1
[17] = molecular target: T1, Aldo-keto reductase family 1 member C3 (Homo sapiens); experiment: Inhibition of AKR1C3 in human 22Rv1 cells assessed as potentiation of enzalutamide-induced of ROS generation at 10 uM by DCFH-DA dye based flow cytometric analysis; format: cell-based; conditions: CWR22R; method in brief: as §2
[18] = molecular target: T1, Aldo-keto reductase family 1 member C3 (Homo sapiens); experiment: Inhibition of AKR1C3 in human 22Rv1 cells assessed as potentiation of enzalutamide-induced apoptosis by measuring increase in cleaved PARP level at 10 uM pre-incubated for 2 hrs before addition of pregnenolone for 24 hrs by Western blot analysis; format: cell-based; conditions: CWR22R; method in brief: as §3
CWR22R [19] = experiment: Effect on AKR1C3 gene expression in human 22Rv1 cells at 10 uM incubated for 24 hrs by semiquantitative RT-PCR analysis; format: functional, cell-based
CWR22R [20] = experiment: Induction of apoptosis in human 22Rv1 cells assessed as increase in cleaved caspase-3 level at 10 uM pre-incubated for 2 hrs before addition of pregnenolone for 24 hrs by Western blot analysis; format: functional, cell-based; method in brief: as §3
[21] = molecular target: T1, Aldo-keto reductase family 1 member C3 (Homo sapiens); experiment: Inhibition of AKR1C3 in human 22Rv1 cells assessed as potentiation of abiraterone-induced apoptosis by measuring reduction in BCl2 level at 10 uM pre-incubated for 2 hrs before addition of pregnenolone for 24 hrs by Western blot analysis; format: cell-based; conditions: CWR22R

With N=c1oc2c(O)cccc2cc1C(=O)Nc1ccc(F)cc1 the inhibition [1] was “Active”, the inhibition [2] was “Active” and the inhibition [3] was “Active”. The inhibition [4] was “Active”, the inhibition [5] was “Active” and the inhibition [6] was “Active”. The inhibition [7] was “Active”, the inhibition [8] was “Active” and the inhibition (CWR22R [9]) was “Active”. For the same compound, the inhibition [10] was “Active”, the Activity (CWR22R [11]) was “Active” and the inhibition [12] was “Active”. For the same compound, the Activity (CWR22R [13]) was “inactive”, the inhibition [14] was “Active” and the inhibition [15] was “Active”. The inhibition [16] was “Active”, the inhibition [17] was “Active” and the inhibition [18] was “Active”. For the same compound, the Activity (CWR22R [19]) was “inactive”, the Activity (CWR22R [20]) was “Active” and the inhibition [21] was “Active”.
With Cc1ccc(NC(=O)c2cc3cccc(O)c3oc2=N)cc1 the inhibition [1] was “Active”, the inhibition [2] was “Active” and the inhibition [3] was “Active”. The inhibition [4] was “Active”, the inhibition [5] was “Active” and the inhibition [6] was “Active”. The inhibition [7] was “Active”, the inhibition [8] was “Active” and the inhibition (CWR22R [9]) was “Active”. For the same compound, the inhibition [10] was “Active”, the Activity (CWR22R [11]) was “Active” and the inhibition [12] was “Active”. The Activity (CWR22R [13]) was “inactive”, the inhibition [14] was “Active” and the inhibition [15] was “Active”. For the same compound, the inhibition [16] was “Active”, the inhibition [17] was “Active” and the inhibition [18] was “Active”. The Activity (CWR22R [19]) was “inactive”, the Activity (CWR22R [20]) was “Active” and the inhibition [21] was “Active”.
